Measurements as given in paper PMC9055537 (RSC Advances, 2020).
Where a SMILES comes first, the peptide text is derived from it. [ ]: non-standard residue; d: D form. Nva = CCC[C@H](N)C(=O)O; Aib = CC(C)(N)C(=O)O

biological target: Aβ42 (Homo sapiens, UniProt P05067); experiment: Thioflavin-T fluorescence assay, inhibition of Aβ42 aggregation; type: biochemical; details: 24 h, read-out: % inhibition of Aβ42 aggregation (ThT fluorescence), test peptide 10 μM (1:5), Aβ42 2 μM, co-incubated 24 h at 37 °C, λex 440 nm, λem 485 nm, mean of triplicate
Sequence (P05067 672-713): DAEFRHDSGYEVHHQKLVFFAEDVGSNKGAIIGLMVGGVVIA

| inhibition at 10 µM | SMILES |
| --- | --- |
| 31.2% | CC[C@H](C)[C@H](NC(=O)[C@@H](NC(=O)[C@@H](N)C(C)C)C(C)C)C(=O)N[C@@H](CC(C)C)C(N)=O [15e, Val-Val-Ile-Leu-NH2] (H-VVIL-NH2) |
| 35.1% | CC[C@H](C)[C@H](NC(=O)[C@@H](NC(=O)[C@@H](N)C(C)C)C(C)C)C(=O)NC(C)(C)C(N)=O [15b, Val-Val-Ile-Aib-NH2] (H-VVI[Aib]-NH2) |
| 11% | CC[C@H](C)[C@H](NC(=O)[C@@H](NC(=O)[C@@H](N)C(C)C)C(C)C)C(=O)N[C@H](C(N)=O)C(C)C [15d, Val-Val-Ile-Val-NH2] (H-VVIV-NH2) |
| 23.2% | CC[C@H](C)[C@H](NC(=O)[C@@H](NC(=O)[C@@H](N)C(C)C)C(C)C)C(=O)N[C@H](C)C(N)=O [15a, Val-Val-Ile-D-Ala-NH2] (H-VVI[dA]-NH2) |
| 21.8% | CC[C@@H](C)[C@@H](NC(=O)[C@@H](NC(=O)[C@@H](N)C(C)C)C(C)C)C(=O)N[C@@H](C)C(N)=O [14a, Val-Val-D-Ile-Ala-NH2] (H-VV[dI]A-NH2) |
| 14.2% | CC[C@H](C)[C@H](NC(=O)[C@@H]1CCCN1C(=O)[C@@H]1CCCN1)C(=O)N[C@@H](C)C(N)=O [16a, Pro-Pro-Ile-Ala-NH2] (H-PPIA-NH2) |
| 0% | CC(C)C[C@H](NC(=O)[C@@H](NC(=O)[C@@H](N)C(C)C)C(C)C)C(=O)N[C@@H](C)C(N)=O [14b, Val-Val-Leu-Ala-NH2] (H-VVLA-NH2) |

Further lines, the compound ahead of its results:

| SMILES | inhibition at 10 µM |
| --- | --- |
| CC[C@H](C)[C@H](NC(=O)[C@H](NC(=O)[C@@H](N)C(C)C)C(C)C)C(=O)N[C@@H](C)C(N)=O [13a, Val-D-Val-Ile-Ala-NH2] (H-V[dV]IA-NH2) | 15.7% |
| CC[C@H](C)[C@H](NC(=O)[C@@H](NC(=O)[C@H](N)C(C)C)C(C)C)C(=O)N[C@@H](C)C(N)=O [12a, D -Val-Val-Ile-Ala-NH2] (H-[dV]VIA-NH2) | 82.1% |
| CCC[C@H](N)C(=O)N[C@H](C(=O)N[C@H](C(=O)N[C@@H](C)C(N)=O)[C@@H](C)CC)C(C)C [12e, Nva-Val-Ile-Ala-NH2] (H-[Nva]VIA-NH2) | 70.3% |
| CC[C@H](C)[C@H](NC(=O)[C@@H](NC(=O)[C@H]1CCCN1)C(C)C)C(=O)N[C@@H](C)C(N)=O [12d, D -Pro-Val-Ile-Ala-NH2] (H-[dP]VIA-NH2) | 39.8% |
| CC[C@@H](C)[C@@H](NC(=O)[C@@H](N)C(C)C)C(=O)N[C@H](C(=O)N[C@@H](C)C(N)=O)[C@@H](C)CC [13b, Val-D-Ile-Ile-Ala-NH2] (H-V[dI]IA-NH2) | 49.4% |
| CC[C@H](C)[C@H](NC(=O)C(C)(C)NC(=O)[C@@H](N)C(C)C)C(=O)N[C@@H](C)C(N)=O [13d, Val-Aib-Ile-Ala-NH2] (H-V[Aib]IA-NH2) | 45.3% |
| CC[C@H](C)[C@H](NC(=O)[C@@H](NC(=O)[C@@H](N)Cc1ccccc1)C(C)C)C(=O)N[C@@H](C)C(N)=O [12b, Phe-Val-Ile-Ala-NH2] (H-FVIA-NH2) | 77.6% |

biological target: preformed Aβ42 fibrils (Homo sapiens, UniProt P05067); experiment: Thioflavin-T assay, deformation of preformed Aβ42 fibrils; type: biochemical; details: 24 h, test peptide 0.5 μM (1:0.1), Aβ42 2 μM pre-aggregated 24 h
Sequence (P05067 672-713): as above

| SMILES | % Deformation of preformed Aβ42 fibrils |
| --- | --- |
| CC[C@H](C)[C@H](NC(=O)[C@@H](NC(=O)[C@H](N)Cc1ccccc1)C(C)C)C(=O)N[C@@H](C)C(N)=O [12c, D-Phe-Val-Ile-Ala-NH2] (H-[dF]VIA-NH2) | 33.7% |

same assay, conditions: 24 h, test peptide 1 μM (1:0.5), Aβ42 2 μM pre-aggregated 24 h

| SMILES | % Deformation of preformed Aβ42 fibrils |
| --- | --- |
| CC[C@H](C)[C@H](NC(=O)[C@@H](NC(=O)[C@H](N)Cc1ccccc1)C(C)C)C(=O)N[C@@H](C)C(N)=O [12c, D-Phe-Val-Ile-Ala-NH2] (H-[dF]VIA-NH2) | 34.9% |

same assay, conditions: 24 h, test peptide 2 μM (1:1), Aβ42 2 μM pre-aggregated 24 h

| SMILES | % Deformation of preformed Aβ42 fibrils |
| --- | --- |
| CC[C@H](C)[C@H](NC(=O)[C@@H](NC(=O)[C@H](N)Cc1ccccc1)C(C)C)C(=O)N[C@@H](C)C(N)=O [12c, D-Phe-Val-Ile-Ala-NH2] (H-[dF]VIA-NH2) | 57.5% |

system: PC-12 cells; experiment: Cytotoxicity studies, MTT assay; type: cell-based, rat; details: highest tested concentration 20 μM, 6 h, MTT OD570, triplicate
In short: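 PC-12 cells were exposed to the test peptide alone at the stated dose for 6 h, with no Aβ added, and viability was read by MTT assay. Untreated cells were set as 100% (positive control). Samples were run in triplicate in three individual experiments and the readings were averaged (<5% variation).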

| SMILES | cytotoxicity, % viable PC-12 cells |
| --- | --- |
| CC[C@H](C)[C@H](NC(=O)[C@@H](NC(=O)[C@H](N)Cc1ccccc1)C(C)C)C(=O)N[C@@H](C)C(N)=O [12c, D-Phe-Val-Ile-Ala-NH2] (H-[dF]VIA-NH2) | negligible cytotoxicity |
